The source made the active and inactive calls. The rule behind the calls is not given here.

One may read the EC50 as the concentration needed to bring the measured effect to its halfway point. Lower therefore signals a more potent agent.

Data set [1] concerns Human immunodeficiency virus 1. As to the kind of experiment: Antiviral activity against HIV-1 SF-2 infected in human PBMC. It is filed as functional, organism-based. Particulars: Human immunodeficiency virus 1, SF-2.
Data set [2] relates to Vaccinia virus. Briefly: Antiviral activity against Vaccinia virus infected in HEL cells. It is filed as functional, organism-based. The conditions noted are these: Orthopoxvirus vaccinia.
Data set [3] in a line: Cytotoxic activity against human Molt4/C8 cells at 1000 uM after 14 days by trypan blue assay. It is filed as cell-based. Particulars: molt-4, 336 h. In short, it runs like this: (§1)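 PBMC (600,000 cells/ml) or cell lines (200,000 cells/ml) cultured 14 days with 25, 100, 250, 500 or 1,000 μM compound; viable and dead cells counted in a counting chamber after 0.4% trypan blue staining.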

In data set [4] the test system is Human immunodeficiency virus 1. As to the kind of experiment: Antiviral activity against reverse transcriptase and protease inhibitor-resistant HIV-1 isolate HI97-59 harboring reverse transcriptase M184V, L210W, T215Y and protease L10I, L63T mutant gene infected in human PBMC. In kind it is functional, organism-based. The conditions noted are these: Human immunodeficiency virus 1, isolate HI97-59. The method, boiled down:
(§2)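 Clinical isolate stocks were grown in PBMC and titred by 10-fold serial dilution (TCID50). PBMC (600,000 cells/ml) were infected at 100 TCID50 and cultured with 1, 4, 16, 64 or 256 μM α-HGA, in duplicate, with untreated infected controls. Medium was changed on days 5–7. Supernatant p24 was measured by sandwich ELISA against a recombinant p24 standard up to day 14, and EC50 was derived.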

Data set [5] relates to Human immunodeficiency virus 1. Briefly: Antiviral activity against HIV-1 SF-2 infected in human H9 cells assessed as appearance of distorted core structured viral particles by TEM assay. In kind it is functional.
For data set [6], the system named is Human immunodeficiency virus 1. As to the kind of experiment: Antiviral activity against reverse transcriptase and protease inhibitor-resistant HIV-1 isolate HI99-58 harboring reverse transcriptase D67N, K70R, A98S, Y181C, K219Q and protease M36I, L63P, I93L mutant gene infected in human PBMC. It is filed as functional, organism-based. The conditions noted are these: Human immunodeficiency virus 1, isolate HI99-58. The method, boiled down: as §2

Data set [7] concerns Human immunodeficiency virus 1. As to the kind of experiment: Antiviral activity against HIV-1 SF-2 infected in human H9 cells assessed as appearance of two separate core structured viral particles at 10 uM by TEM assay (reference value: 0%). It is filed as functional.
For data set [8], the system named is Human immunodeficiency virus 1. As to the kind of experiment: Antiviral activity against reverse transcriptase and protease inhibitor-resistant HIV-1 isolate HI95-10 harboring reverse transcriptase V179I and protease M36I, L63P mutant gene infected in human PBMC. It is filed as functional, organism-based. The conditions noted are these: Human immunodeficiency virus 1, isolate HI95-10. In short, it runs like this:
as §2

The test system of data set [9] is Human immunodeficiency virus 1. As to the kind of experiment: Antiviral activity against HIV-1 SF-2 infected in human H9 cells assessed as appearance of immature viral core morphology at 10 uM by TEM (reference value: 9%). It is filed as functional.
Data set [10] concerns Human immunodeficiency virus 1. As to the kind of experiment: Antiviral activity against reverse transcriptase and protease inhibitor-resistant HIV-1 isolate HI98-80 harboring reverse transcriptase M41L, D67N, M184V, T215F, K219Q and protease M36I mutant gene infected in human PBMC. In kind it is functional, organism-based. The conditions noted are these: Human immunodeficiency virus 1, isolate HI98-80. The method, boiled down:
as §2

Data set [11] relates to Human immunodeficiency virus 1. Briefly: Antiviral activity against reverse transcriptase and protease inhibitor-resistant HIV-1 isolate HI98-100 harboring reverse transcriptase M41L, A98G, M184V, L210W, T215Y and protease L10F,K20R, M36I, M46I, L63P, V82A mutant gene infected in human PBMC. In kind it is functional, organism-based. Particulars: Human immunodeficiency virus 1, isolate HI98-100. In short, it runs like this: as §2

Data set [12] concerns Human immunodeficiency virus 1. Briefly: Antiviral activity against HIV-1 assessed as inhibition of viral p24 tubular protein assembly at 50 uM by TEM assay. In kind it is functional, organism-based.
Data set [13] concerns Human immunodeficiency virus 1. As to the kind of experiment: Antiviral activity against reverse transcriptase and protease inhibitor-resistant HIV-1 isolate HI98-9 harboring reverse transcriptase M41L, M184V, T215Y and protease L10I, L24I, L63P, V77I, V82T/S mutant gene infected in human PBMC. It is filed as functional, organism-based. Particulars: Human immunodeficiency virus 1, isolate HI98-9. In short, it runs like this: as §2

For data set [14], the system named is PBMC. As to the kind of experiment: Effect on PHA-induced human PBMC cell proliferation up to 400 uM by beta scintillation counting. It is filed as functional, cell-based. In short, it runs like this: (§3)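 PBMC (600,000 cells/ml) cultured 96 h in RPMI/10% FCS with PHA (2.5 μg/ml) and compound at 10–2,000 μM; [³H]thymidine (1 μCi/100,000 cells) added 8 h before end. Lysed cells harvested on nitrocellulose filters, cpm by β-scintillation counting. Untreated cells and cyclosporine (1 μg/ml) as controls.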

Data set [15] relates to H9. As to the kind of experiment: Cytotoxic activity against human H9 cells at 1000 uM after 14 days by trypan blue assay. Particulars: h9, 336 h. In kind it is cell-based. In short, it runs like this:
as §1

Data set [16] concerns Human immunodeficiency virus 1. As to the kind of experiment: Antiviral activity against HIV-1 assessed as inhibition of viral p24 tubular protein assembly at 100 uM by spectrophotometry. It is filed as functional, organism-based.
The subject of data set [17] is Human immunodeficiency virus 1. Briefly: Antiviral activity against reverse transcriptase and protease inhibitor-resistant HIV-1 isolate HI98-96 harboring reverse transcriptase D67N, T69N, K70R, A98G, M184V, T215F, K219Q and protease L63P, G73T, D60E, L90M mutant gene infected in human PBMC. In kind it is functional, organism-based. The conditions noted are these: Human immunodeficiency virus 1, isolate HI98-96. In short, it runs like this: as §2

The subject of data set [18] is L1210. Briefly: Cytotoxic activity against mouse L1210 cells at 1000 uM after 14 days by trypan blue assay. It is filed as cell-based. Particulars: l1210, 336 h. The method, boiled down: as §1
Data set [19] deals with PBMC. Briefly: Cytotoxic activity against human PBMC at 1000 uM after 14 days by trypan blue assay. It is filed as cell-based. Particulars: 336 h. The method, boiled down:
as §1

Data set [20] has as its system Human immunodeficiency virus 1. As to the kind of experiment: Antiviral activity against reverse transcriptase and protease inhibitor-resistant HIV-1 isolate HI90-79 harboring reverse transcriptase M230V and protease M36I, […], A71T, I93L mutant gene infected in human PBMC. In kind it is functional, organism-based. Particulars: Human immunodeficiency virus 1, isolate HI90-79. The method, boiled down:
as §2

For data set [21], the system named is PBMC. As to the kind of experiment: Effect on PHA-induced human PBMC cell proliferation at 2000 uM by beta scintillation counting. In kind it is functional, cell-based. The method, boiled down: as §3
Data set [22] relates to Human immunodeficiency virus 1. As to the kind of experiment: Antiviral activity against HIV-1 pNL4-3 infected in human PBMC. In kind it is functional, organism-based. Particulars: Human immunodeficiency virus 1, pNL4-3.

Regarding `NC(=O)C(N)O` (configuration not stated), the EC50 in data set [1] was 1 µM; in data set [2] it was 2000 µM; in data set [4], 4.2 µM; in data set [6], 7.6 µM; in [8], 14 µM; in [10], 5.5 µM. Further, the EC50 in data set [11] came to 16 µM; in data set [13] it was 34 µM; in [17], 4.6 µM; in data set [20], 24 µM; in [22], 1 µM. The Activity entry in data set [3] was “Non-toxic”; in data set [5] it was 62%; in [7] it was 4%; in data set [9], 8%; in data set [15], “Non-toxic”; in data set [18], “Non-toxic”. Further, the Activity entry in [19] was “Non-toxic”. In addition, the inhibition result in data set [12] and in [16] was “Active” each time. The outcome in data set [14] and in data set [21] was inactive.

These data come from ChEMBL document CHEMBL1629554, “Activity of the small modified amino acid alpha-hydroxy glycineamide on in vitro and in vivo human immunodeficiency virus type 1 capsid assembly and infectivity” (Antimicrob Agents Chemother, 2008).
